Values after ≈ are worked out from the molar mass of the structure shown.
Assays:
[1] = test system: U-251; experiment: Antiproliferative activity against human U251 cells assessed as tumor growth inhibition after 48 hrs by sulforhodamine B assay; format: functional; conditions: U-251, 48 h
Outline: (§1)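 Tumor cells grown in RPMI 1640 with 5% fetal bovine serum, with penicillin/streptomycin in experimental cultures. Exposed in 96-well plates to samples in DMSO/RPMI at 0.25, 2.5, 25 and 250 µg/mL, 37 °C, 5% CO2, 48 h. Fixed with 50% trichloroacetic acid before (T0) and after treatment, protein stained with sulforhodamine B and read at 540 nm. GI50, TGI and LC50 in µg/mL from dose-response curves by non-linear regression.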

[2] = Antiproliferative activity against human OVCAR3 cells assessed as tumor growth inhibition after 48 hrs by sulforhodamine B assay; format: functional; conditions: OVCAR-3, 48 h; outline: as §1
[3] = Antiproliferative activity against human PC3 cells assessed as tumor growth inhibition after 48 hrs by sulforhodamine B assay; format: functional; conditions: PC-3, 48 h; outline: as §1
[4] = Antiproliferative activity against human OVCAR3 cells after 48 hrs by sulforhodamine B assay; format: functional; conditions: OVCAR-3, 48 h; outline: as §1
[5] = test system: NCI/ADR-RES; experiment: Antiproliferative activity against human NCI/ADR-RES cells assessed as tumor growth inhibition after 48 hrs by sulforhodamine B assay; format: functional; outline: as §1
[6] = test system: NCI-H460; experiment: Antiproliferative activity against human NCI-H460 cells after 48 hrs by sulforhodamine B assay; format: functional; conditions: NCI-H460, 48 h; outline: as §1
[7] = Antiproliferative activity against human PC3 cells after 48 hrs by sulforhodamine B assay; format: functional; conditions: PC-3, 48 h; outline: as §1
[8] = test system: U-251; experiment: Antiproliferative activity against human U251 cells after 48 hrs by sulforhodamine B assay; format: functional; conditions: U-251, 48 h; outline: as §1
[9] = test system: NCI/ADR-RES; experiment: Antiproliferative activity against human NCI/ADR-RES cells after 48 hrs by sulforhodamine B assay; format: functional; outline: as §1
[10] = test system: MCF7; experiment: Antiproliferative activity against human MCF7 cells after 48 hrs by sulforhodamine B assay; format: functional; conditions: MCF7, 48 h; outline: as §1
[11] = test system: MCF7; experiment: Antiproliferative activity against human MCF7 cells assessed as tumor growth inhibition after 48 hrs by sulforhodamine B assay; format: functional; conditions: MCF7, 48 h; outline: as §1
[12] = test system: HaCaT; experiment: Cytotoxicity against human HaCaT cells assessed as tumor growth inhibition after 48 hrs by sulforhodamine B assay; format: cell-based
Outline: (§2)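 Non-tumor lines (human HaCaT keratinocytes; Vero) in RPMI 1640 with 5% FBS, with penicillin/streptomycin added to experimental cultures. 48 h exposure at 0.25–250 µg/mL (DMSO/RPMI), 37 °C, 5% CO2. TCA fixation at time zero and at end, sulforhodamine B protein stain, absorbance 540 nm. TGI (total growth inhibition) from non-linear regression of the dose-response curve.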

[13] = test system: NCI-H460; experiment: Antiproliferative activity against human NCI-H460 cells assessed as tumor growth inhibition after 48 hrs by sulforhodamine B assay; format: functional; conditions: NCI-H460, 48 h; outline: as §1
[14] = test system: HaCaT; experiment: Cytotoxicity against human HaCaT cells after 48 hrs by sulforhodamine B assay; format: cell-based
[15] = test system: 786-0; experiment: Antiproliferative activity against human 786-0 cells after 48 hrs by sulforhodamine B assay; format: functional; conditions: 786-0, 48 h; outline: as §1
[16] = test system: 786-0; experiment: Antiproliferative activity against human 786-0 cells assessed as tumor growth inhibition after 48 hrs by sulforhodamine B assay; format: functional; conditions: 786-0, 48 h; outline: as §1
[17] = test system: U-251; experiment: Cytotoxicity against human U251 cells; format: cell-based
[18] = test system: Vero; experiment: Cytotoxicity against african green monkey Vero cells after 48 hrs by sulforhodamine B assay; format: cell-based; conditions: chlorocebus sabaeus
[19] = test system: Vero; experiment: Cytotoxicity against african green monkey Vero cells assessed as tumor growth inhibition after 48 hrs by sulforhodamine B assay; format: cell-based; conditions: chlorocebus sabaeus; outline: as §2

Structure (SMILES) | TGI [1] | TGI [2] | TGI [3] | GI50 [4] | TGI [5] | GI50 [6] | GI50 [7] | GI50 [8] | GI50 [9] | GI50 [10] | TGI [11] | TGI [12] | TGI [13] | LC50 [14] | GI50 [15] | TGI [16] | LC50 [17] | LC50 [18] | TGI [19]
CCCCCCCC/C=C\CCCCCCCC(=O)N1CCCCC1 | 25 µg/mL (≈ 71.5 µM) | 35.4 µg/mL (≈ 101 µM) | 31.8 µg/mL (≈ 91 µM) | 9.3 µg/mL (≈ 26.6 µM) | 47.4 µg/mL (≈ 136 µM) | 23 µg/mL (≈ 65.8 µM) | 8.7 µg/mL (≈ 24.9 µM) | 6.7 µg/mL (≈ 19.2 µM) | 7.7 µg/mL (≈ 22 µM) | 7.6 µg/mL (≈ 21.7 µM) | 33.3 µg/mL (≈ 95.3 µM) | 47.9 µg/mL (≈ 137 µM) | 40.7 µg/mL (≈ 116 µM) | 7.7 µg/mL (≈ 22 µM) | 10.6 µg/mL (≈ 30.3 µM) | 40.7 µg/mL (≈ 116 µM) |  |  | 
CCCCCC[C@@H](O)C/C=C\CCCCCCCC(=O)NCc1ccccc1 | 47.5 µg/mL (≈ 123 µM) | 86 µg/mL (≈ 222 µM) | 123 µg/mL (≈ 316 µM) | 31.6 µg/mL (≈ 81.5 µM) | 46.6 µg/mL (≈ 120 µM) | 32.3 µg/mL (≈ 83.3 µM) | 123 µg/mL (≈ 316 µM) | 8.6 µg/mL (≈ 22.2 µM) | 8.6 µg/mL (≈ 22.2 µM) | 37.8 µg/mL (≈ 97.5 µM) | 104 µg/mL (≈ 270 µM) | 66.5 µg/mL (≈ 172 µM) | 179 µg/mL (≈ 461 µM) | 30.8 µg/mL (≈ 79.5 µM) | 32.3 µg/mL (≈ 83.3 µM) | 71.5 µg/mL (≈ 184 µM) |  |  | 
CCCCCC[C@@H](O)C/C=C\CCCCCCCC(=O)N[C@@H](C)c1ccccc1 | 13.9 µg/mL (≈ 34.6 µM) | > 250 µg/mL | 142 µg/mL (≈ 353 µM) | 11.1 µg/mL (≈ 27.6 µM) | > 250 µg/mL | 8.3 µg/mL (≈ 20.7 µM) | 11.7 µg/mL (≈ 29.1 µM) | 3.6 µg/mL (≈ 8.96 µM) | 1.9 µg/mL (≈ 4.73 µM) | 5.1 µg/mL (≈ 12.7 µM) | 84.5 µg/mL (≈ 210 µM) |  | 132 µg/mL (≈ 329 µM) | 9.7 µg/mL (≈ 24.2 µM) | 6.7 µg/mL (≈ 16.7 µM) | 60.1 µg/mL (≈ 150 µM) | 63.6 µg/mL (≈ 158 µM) |  | 
CCCCCC[C@@H](O)C/C=C\CCCCCCCC(=O)N1CCCC1 | 4.4 µg/mL (≈ 12.5 µM) | 4.1 µg/mL (≈ 11.7 µM) | 4.3 µg/mL (≈ 12.2 µM) | 4.3 µg/mL (≈ 12.2 µM) | 4 µg/mL (≈ 11.4 µM) | 6.9 µg/mL (≈ 19.6 µM) | 6.2 µg/mL (≈ 17.6 µM) | 1.5 µg/mL (≈ 4.27 µM) | 4 µg/mL (≈ 11.4 µM) | 4.4 µg/mL (≈ 12.5 µM) | 1.5 µg/mL (≈ 4.27 µM) |  | 6.2 µg/mL (≈ 17.6 µM) |  | 4.1 µg/mL (≈ 11.7 µM) | 6.9 µg/mL (≈ 19.6 µM) |  | 4 µg/mL (≈ 11.4 µM) | 6.8 µg/mL (≈ 19.3 µM)
CCCCC/C=C\C/C=C\CCCCCCCC(=O)N[C@@H](C)c1ccccc1 | 5.1 µg/mL (≈ 13.3 µM) | 20 µg/mL (≈ 52.1 µM) | 7.7 µg/mL (≈ 20.1 µM) | 3.5 µg/mL (≈ 9.12 µM) | 16.4 µg/mL (≈ 42.8 µM) | 6.1 µg/mL (≈ 15.9 µM) | 6.8 µg/mL (≈ 17.7 µM) | 0.7 µg/mL (≈ 1.82 µM) | 3 µg/mL (≈ 7.82 µM) | 5.3 µg/mL (≈ 13.8 µM) | 38.6 µg/mL (≈ 101 µM) | 77.2 µg/mL (≈ 201 µM) | 38.9 µg/mL (≈ 101 µM) | 1.3 µg/mL (≈ 3.39 µM) | 3.2 µg/mL (≈ 8.34 µM) | 7.7 µg/mL (≈ 20.1 µM) |  |  | 
CCCCC/C=C\C/C=C\CCCCCCCC(=O)N1CCCC1 | 12 µg/mL (≈ 36 µM) | 33.9 µg/mL (≈ 102 µM) | 32.6 µg/mL (≈ 97.7 µM) | 5.7 µg/mL (≈ 17.1 µM) | 7.7 µg/mL (≈ 23.1 µM) | 7 µg/mL (≈ 21 µM) | 4.7 µg/mL (≈ 14.1 µM) | 4.2 µg/mL (≈ 12.6 µM) | 4.7 µg/mL (≈ 14.1 µM) | 4.2 µg/mL (≈ 12.6 µM) | 27.5 µg/mL (≈ 82.4 µM) |  | 36.6 µg/mL (≈ 110 µM) |  | 4.7 µg/mL (≈ 14.1 µM) | 21.9 µg/mL (≈ 65.7 µM) | 44.4 µg/mL (≈ 133 µM) | 13.7 µg/mL (≈ 41.1 µM) | 45.1 µg/mL (≈ 135 µM)
CCCCCCCCCCCCCCCC(=O)N1CCCC1 | 11.4 µg/mL (≈ 36.8 µM) | 22.9 µg/mL (≈ 74 µM) | 12.2 µg/mL (≈ 39.4 µM) | 6.3 µg/mL (≈ 20.4 µM) | 30 µg/mL (≈ 96.9 µM) | 5.9 µg/mL (≈ 19.1 µM) | 4.7 µg/mL (≈ 15.2 µM) | 4.6 µg/mL (≈ 14.9 µM) | 4.6 µg/mL (≈ 14.9 µM) | 4.6 µg/mL (≈ 14.9 µM) | 13.2 µg/mL (≈ 42.6 µM) | 12.9 µg/mL (≈ 41.7 µM) | 33.5 µg/mL (≈ 108 µM) | 4.8 µg/mL (≈ 15.5 µM) | 5.5 µg/mL (≈ 17.8 µM) | 16.1 µg/mL (≈ 52 µM) |  |  | 
CCCCCCCC/C=C\CCCCCCCC(=O)NCc1ccccc1 | > 250 µg/mL | > 250 µg/mL | > 250 µg/mL | 103 µg/mL (≈ 278 µM) | > 250 µg/mL | 94.9 µg/mL (≈ 255 µM) | 107 µg/mL (≈ 288 µM) | 55.4 µg/mL (≈ 149 µM) | 50.3 µg/mL (≈ 135 µM) | 53.4 µg/mL (≈ 144 µM) | > 250 µg/mL | > 250 µg/mL | > 250 µg/mL | 92 µg/mL (≈ 248 µM) | 104 µg/mL (≈ 281 µM) | > 250 µg/mL |  |  | 

Source: ChEMBL document CHEMBL3392966, “Antiproliferative activity of synthetic fatty acid amides from renewable resources” (Bioorg Med Chem, 2015)
